Screens deposited in PubChem by The Scripps Research Institute Molecular Screening Center.
S1P4 agonist = agonists of human S1P4 receptor; S1P4-expressing cell line, agonist reporter assay; activation, % at 4.98 µM; 220,000 compounds, 0.35% hits; AID 1509; in the data active = activation above about 11%;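 note: 0% = DMSO vehicle and 100% = reference agonist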
NPY-Y1 antag = blocks the human neuropeptide Y Y1 receptor; inhibition, % at 3.6 µM; 200,000 compounds, 1% hits; AID 1040; HEK293-CNG Y1 cells, membrane potential fluorescence; NPY at EC95, then isoproterenol; P25929;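 active = inhibition above the campaign mean inhibition of all tested compounds plus 3 SD, cut at about 20% in these data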;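 note: 0% = DMSO wells given NPY plus isoproterenol and 100% = isoproterenol alone without NPY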
Target sequence (P25929 whole entry, looked up): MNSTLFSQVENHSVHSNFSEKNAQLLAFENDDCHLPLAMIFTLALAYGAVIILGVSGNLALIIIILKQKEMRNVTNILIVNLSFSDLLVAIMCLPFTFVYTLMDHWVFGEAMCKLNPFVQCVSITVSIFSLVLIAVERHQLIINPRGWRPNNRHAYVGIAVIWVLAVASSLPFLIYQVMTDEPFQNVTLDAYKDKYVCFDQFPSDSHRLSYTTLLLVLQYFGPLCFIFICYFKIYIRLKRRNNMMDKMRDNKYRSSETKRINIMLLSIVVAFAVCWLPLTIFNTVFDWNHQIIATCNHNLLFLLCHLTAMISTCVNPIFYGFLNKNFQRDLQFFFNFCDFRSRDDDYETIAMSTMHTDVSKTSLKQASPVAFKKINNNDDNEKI
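System: HEK293 cells with Y1 receptor plus CNG channel / Probe or stimulus: NPY 25 nM then isoproterenol 1 µM plus Ro 20-1724 25 µM / Compound: one concentration, 3.6 µM, in 0.4% DMSO / Schedule: compound incubation 1 h at room temperature, readout 45 min post-stimulation / Measured by: membrane potential fluorescence / Read-out: % inhibition of NPY effect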
NPY-Y2 antag = antagonists of human neuropeptide Y receptor Y2. P49146. NPY-Y2 expressing cells, antagonist mode. inhibition, % at 2.7 µM. 140,000 compounds, 0.99% hits; in the data active = inhibition above about 17%;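 note: 0% = vehicle with agonist challenge and 100% = reference antagonist with challenge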
NPY1 pot ag = human NPY-Y1 potentiation or agonism, primary screen. AID 1304. P25929. activation, % at 3.6 µM. NPY-Y1 expressing cells, potentiator/agonist activation. 220,000 compounds, 0.37% hits; in the data active = activation above about 33%, passing the limit was not always enough;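 note: cells stimulated with NPY at EC10 then isoproterenol at EC100; 0% = low agonist plus stimulus and 100% = saturating agonist plus stimulus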
S1P4 antag = antagonists of human S1P4 receptor; O95977; inhibition, % at 4.98 µM; S1P4-expressing cells, antagonist mode, reporter read-out; 220,000 compounds, 0.26% hits; in the data active = inhibition above about 29%;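 note: 0% = wells stimulated with agonist and 100% = vehicle wells without agonist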
NPY-Y2 PAM-ag = human NPY-Y2 potentiation or agonism, primary screen; activation, % at 3.6 µM; AID 1359; 220,000 compounds, 0.45% hits; cells expressing NPY-Y2, potentiator/agonist read-out; in the data active = activation above about 27%;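 note: cells stimulated with NPY near EC25 plus isoproterenol at EC100; 0% = vehicle plus submaximal agonist and 100% = vehicle plus saturating agonist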
Active calls of the source: *; / = no result shown. Sampled rows, rich in hits. Any-hit rate of the full collection: about 2.4%.

SMILES	S1P4 agonist	NPY-Y1 antag	NPY-Y2 antag	NPY1 pot ag	S1P4 antag	NPY-Y2 PAM-ag
CC(C)CCn1c(N2CCC(C(N)=O)CC2)nc2c1c(=O)[nH]c(=O)n2C	1	2	0	13	7	18
CCCCCOc1ccc(Br)cc1CSC(=N)N	1	46*	35*	-99	0	-3
CC(C)(Sc1cc(C(C)(C)C)c(O)c(C(C)(C)C)c1)Sc1cc(C(C)(C)C)c(O)c(C(C)(C)C)c1	49*	-1	-1	6	-19	14
O=C(CN1c2ccccc2Sc2ccccc21)NNC(=O)Nc1ccc(Cl)cc1	0	/	/	61*	-1	57*
COc1ccc(Oc2ccc3c(C(F)(F)F)cc(C(F)(F)F)nc3n2)cc1	1	11	1	9	0	6
CCn1c(/C=C/N(C(C)=O)c2ccccc2)[n+](CCCS(=O)(=O)[O-])c2cc(Cl)c(Cl)cc21	-2	1	/	-13	0	-6
CCOC(=O)c1c(-c2ccccc2)oc2ccc(O)c(CN(C)C)c12	2	22*	25*	-49	4	-35
COC(=O)c1c(NC(=O)c2c(C)noc2C)sc2c1CCCCCC2	2	-1	3	4	-2	3
Oc1ccc(Cl)cc1-c1cc(-c2cccc(Br)c2)n[nH]1	2	-3	0	28	-9	11
CCc1cccc2c(C(=O)CN3C(=O)NC(C)(c4cccc5ccccc45)C3=O)c[nH]c12 (configuration not stated)	0	-13	/	43*	-11	37*
CN1CCN(S(=O)(=O)c2ccc(NC(=S)NC(=O)c3ccc(Cl)cc3)cc2)CC1	13*	8	2	-15	-3	-15
COc1ccc(F)cc1C(=O)C1CCCN(C(=O)c2cccc(N(C)C)c2)C1 (configuration not stated)	0	-2	/	-9	-10	-2
C=CCn1c(SCc2c(C)noc2C)nc2ccccc2c1=O	-1	64*	29*	-61	11	-30
Cc1ccc(C)c(CSc2nnc(-c3cccs3)n2Cc2ccco2)c1	0	53*	24*	3	-9	-4
COc1cc(C(=O)O/N=C2\CCCc3c2ccc(OC)c3[N+](=O)[O-])cc(OC)c1OC	0	-1	0	-2	-7	7
COc1ccc(/C=C/C2=NC(=C\N(C)C)/C(=O)O2)cc1	3	1	1	-9	-30	-1
COc1ccc(NC(=O)/C(Cl)=C(/Cl)S(=O)Cc2ccccc2Cl)cn1 (configuration not stated)	-6	-5	/	12	102*	-4
CCOC(=O)C1=C(C)NC(=O)NC1c1ccsc1 (configuration not stated)	0	-7	0	111*	-9	40*
CCc1nc2ccc(C)cc2c(C(=O)NC2CCCCC2C)c1C (configuration not stated)	1	64*	30*	-97	-42	-53
CC(C)OC(=O)c1c(N)n(CCCN2CCOCC2)c2nc3ccccc3nc12	4	3	1	-2	-2	-4
Cc1nc2ccccc2c2c1C(=O)N(C)C2=O	-2	-3	0	3	3	5
CCn1cc(C(=O)OCC(=O)Nc2cccc(Cl)c2Cl)c(=O)c2ccc(C)nc21	1	-2	/	8	-15	6
CC(=O)OCC(=O)NCc1ccc2c(c1)OCO2	1	-3	0	1	-62	9
Cc1ccc(Nc2c(-c3ccc(N4CCOCC4)cc3)nc3ncccn23)c(C)c1	-1	-10	-5	58*	14	67*
O=[N+]([O-])c1cc(Cl)ccc1N1CCN(c2cccc(C(F)(F)F)c2)CC1	-1	20*	21*	6	-7	-6
SMILES	S1P4 agonist	NPY-Y1 antag	NPY-Y2 antag	NPY1 pot ag	S1P4 antag	NPY-Y2 PAM-ag
COc1cccc(-n2sc3c(c2=S)-c2cc(OC)ccc2NC3(C)C)c1	-1	-5	-3	49*	-1	39*
COc1ccc(CNC(=O)Cc2ccc(OC)c(S(=O)(=O)N3CCOCC3)c2)cc1	-2	-4	3	-8	-13	-12
Cc1cc2c(OCC(O)CNC(C)(C)C)cccc2[nH]1 (configuration not stated)	2	-19	3	111*	-7	105*
O=C(CSc1nnc(CCCO)n1-c1ccccc1)NCCc1ccccc1	0	3	-1	-29	-3	-5
Cc1cccc(OCCn2c(NC(=O)c3ccco3)nc3ccccc32)c1	0	34*	37*	-107	-4	-53
Cc1cc(C(=O)CCl)c(C)n1CCc1ccc(Cl)cc1	3	-4	/	63*	3	91*
Cc1ccc(NC(=O)c2cc(Cl)nc3ccccc23)cc1	-2	31*	21*	-66	-5	-62
CC(C)(C)n1nnnc1C(c1cccs1)N(Cc1ccccc1)Cc1ccco1 (configuration not stated)	1	27*	20*	-10	15	-10
CCOC(=O)c1ccc(NS(C)(=O)=O)cc1	-1	4	6	-20	2	-11
Cc1ccc(-c2cn3c(=O)cc(C)[nH]c3n2)cc1	0	4	-1	-3	5	0
Cc1ccc(C(=O)OCC(=O)Nc2ccccc2N2CCOCC2)cc1	0	4	1	0	1	7
COc1cccc(C2/C(=C(\O)c3ccc4c(c3)OCCO4)C(=O)C(=O)N2CCCN(C)C)c1OC (configuration not stated)	38*	3	3	-17	-7	-5
CN1C=CC=C/C1=C1\SC(=S)N(C2CCCCC2)C1=O	0	-10	-2	114*	-5	106*
c1ccc(CCN(Cc2ccccc2)C2CCN(C3CCCC3)CC2)cc1	-1	21*	/	-14	7	-48
COc1ccc(/C=N/NC(=O)c2cccnc2)cc1COc1ccc(NC(C)=O)cc1	1	/	/	5	-4	-1
Cn1c(=O)c2c(nc(NCCOc3ccc(C(C)(C)C)cc3)n2C)n(C)c1=O	0	6	2	-8	-13	7
Cc1ccc2[nH]c3c(N4CCN(Cc5ccc6c(c5)OCO6)CC4)ncnc3c2c1	-1	-8	2	-4	-13	6
CC1Cc2ccccc2N1C(=O)COC(=O)C1(c2ccccc2F)CCCC1 (configuration not stated)	-1	6	4	-10	-6	-2
Cn1c(=O)c2c(nc(N/N=C/c3ccncc3)n2Cc2ccccc2)n(C)c1=O	0	/	/	8	-4	5
CCOC(=O)CN(C(=O)CSc1nnc(COc2ccc(OC)cc2)n1C)c1ccccc1	0	-14	0	112*	-2	103*
Cc1ccccc1/C=c1\s/c(=C\C(=O)C(C)(C)C)[nH]c1=O	1	22*	24*	-7	-6	-21
